In ChEMBL document CHEMBL1165861, “Synthesis and biological evaluation of some pyrazolylpyrazolines as anti-inflammatory-antimicrobial agents” (2010):
Values after ≈ are worked out from the molar mass of the structure shown.

Columns and labels:
Format in all cases: functional
Bacillus subtilis [1] = test: Antimicrobial activity against Bacillus subtilis MTCC 121 at 4 mg/ml after 24 hrs by agar diffusion method; conditions: MTCC 121, 24 h, read-out: DIZ
Method in brief: (§1)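 Agar well diffusion: seeded agar plates swabbed with inoculum and left 15 min for adsorption, then 8 mm wells bored and loaded. Incubation 37 °C for 24 h. Inhibition zone diameter measured in mm with a zone reader. DMSO medium served as negative control and ciprofloxacin as positive control. Triplicates.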

Rattus norvegicus [2] = test: Antiinflammatory activity in Wistar albino rat assessed as inhibition of carrageenan-induced paw edema at 50 mg/kg, po administered 30 mins before carrageenan challenge measured after 90 mins relative to control
Method in brief: (§2)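 Male Wistar albino rats (200–250 g) in groups of six, food withdrawn 12 h before and during the test. Compounds were dosed orally at 50 mg/kg; controls received tween 80 (95:5). After 30 min, 0.1 mL of 1% w/v carrageenan in saline was injected subplantar into the left hind paw. Plethysmometer volumes were taken initially and at 30–120 min. AI% is relative to control, mean ± SEM, ANOVA.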

Bacillus subtilis [3] = test: Antimicrobial activity against Bacillus subtilis MTCC 121 after 24 hrs by broth microdilution assay; conditions: MTCC 121, 24 h
Method in brief: (§3)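 MIC was determined by microplate dilution (microdilution) in Müller–Hinton broth, with ciprofloxacin as the reference drug.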

Rattus norvegicus [4] = test: Antiinflammatory activity in Wistar albino rat assessed as inhibition of carrageenan-induced paw edema at 50 mg/kg, po administered 30 mins before carrageenan challenge measured after 60 mins relative to control; method in brief: as §2
Staphylococcus aureus [5] = test: Antimicrobial activity against Staphylococcus aureus MTCC 3160 after 24 hrs by broth microdilution assay; conditions: MTCC 3160, 24 h; method in brief: as §3
Rattus norvegicus [6] = test: Antiinflammatory activity in Wistar albino rat assessed as inhibition of carrageenan-induced paw edema at 50 mg/kg, po administered 30 mins before carrageenan challenge measured after 120 mins relative to control; method in brief: as §2
Pseudomonas aeruginosa [7] = test: Antimicrobial activity against Pseudomonas aeruginosa MTCC 741 after 24 hrs by broth microdilution assay; conditions: MTCC 741, 24 h; method in brief: as §3
Pseudomonas aeruginosa [8] = test: Antimicrobial activity against Pseudomonas aeruginosa MTCC 741 at 4 mg/ml after 24 hrs by agar diffusion method; conditions: MTCC 741, 24 h, read-out: DIZ; method in brief: as §1
Escherichia coli [9] = test: Antimicrobial activity against Escherichia coli MTCC 51 at 4 mg/ml after 24 hrs by agar diffusion method; conditions: MTCC 51, 24 h, read-out: DIZ; method in brief: as §1
Escherichia coli [10] = test: Antimicrobial activity against Escherichia coli MTCC 51 after 24 hrs by broth microdilution assay; conditions: MTCC 51, 24 h; method in brief: as §3
Staphylococcus aureus [11] = test: Antimicrobial activity against Staphylococcus aureus MTCC 3160 at 4 mg/ml after 24 hrs by agar diffusion method; conditions: MTCC 3160, 24 h, read-out: DIZ; method in brief: as §1
Rattus norvegicus [12] = test: Antiinflammatory activity in Wistar albino rat assessed as inhibition of carrageenan-induced paw edema at 50 mg/kg, po administered 30 mins before carrageenan challenge measured after 30 mins relative to control; method in brief: as §2

Row | SMILES | zone of inhibition at 4000 µg/mL (Bacillus subtilis [1]) | inhibition in vivo at 50 mg/kg (Rattus norvegicus [2]) | MIC (Bacillus subtilis [3]) | inhibition in vivo at 50 mg/kg (Rattus norvegicus [4]) | MIC (Staphylococcus aureus [5]) | inhibition in vivo at 50 mg/kg (Rattus norvegicus [6]) | MIC (Pseudomonas aeruginosa [7]) | zone of inhibition at 4000 µg/mL (Pseudomonas aeruginosa [8]) | zone of inhibition at 4000 µg/mL (Escherichia coli [9]) | MIC (Escherichia coli [10]) | zone of inhibition at 4000 µg/mL (Staphylococcus aureus [11]) | inhibition in vivo at 50 mg/kg (Rattus norvegicus [12])
1 | NS(=O)(=O)c1ccc(N2N=C(c3ccc(Br)cc3)CC2c2cn(-c3ccccc3)nc2-c2ccccc2)cc1 (configuration not stated) | 11.3 mm | 22% | 64 µg/mL (≈ 107 µM) | 23% | 32 µg/mL (≈ 53.5 µM) | 23% | 128 µg/mL (≈ 214 µM) | 9.66 mm | 11.7 mm | 64 µg/mL (≈ 107 µM) | 17 mm | 7%
2 | Cc1ccc(-c2nn(-c3ccccc3)cc2C2CC(c3ccc(F)cc3)=NN2c2ccc(S(N)(=O)=O)cc2)cc1 (configuration not stated) | 16.3 mm | 34% | 32 µg/mL (≈ 58 µM) | 43% | 32 µg/mL (≈ 58 µM) | 32% | 64 µg/mL (≈ 116 µM) | 11 mm | 11.7 mm | 64 µg/mL (≈ 116 µM) | 16.7 mm | 30%
3 | Cc1ccc(C2=NN(c3ccc(S(N)(=O)=O)cc3)C(c3cn(-c4ccccc4)nc3-c3ccc(C)cc3)C2)cc1 (configuration not stated) | 10.7 mm | 16% | 64 µg/mL (≈ 117 µM) | 19% | 32 µg/mL (≈ 58.4 µM) | 9% | 128 µg/mL (≈ 234 µM) | 9.33 mm | 10.7 mm | 64 µg/mL (≈ 117 µM) | 16.7 mm | 18%
4 | NS(=O)(=O)c1ccc(N2N=C(c3ccc(F)cc3)CC2c2cn(-c3ccccc3)nc2-c2ccc(Br)cc2)cc1 (configuration not stated) | 11 mm | 17% | 64 µg/mL (≈ 104 µM) | 26% | 64 µg/mL (≈ 104 µM) | 15% | 128 µg/mL (≈ 208 µM) | 9.33 mm | 9.33 mm | 128 µg/mL (≈ 208 µM) | 10 mm | 13%
5 | NS(=O)(=O)c1ccc(N2N=C(c3ccc(F)cc3)CC2c2cn(-c3ccccc3)nc2-c2ccc(F)cc2)cc1 (configuration not stated) | 10.7 mm | 16% | 16 µg/mL (≈ 28.8 µM) | 8% | 16 µg/mL (≈ 28.8 µM) | 9% | 32 µg/mL (≈ 57.6 µM) | 19.3 mm | 10.7 mm | 32 µg/mL (≈ 57.6 µM) | 21 mm | 18%
6 | NS(=O)(=O)c1ccc(N2N=C(c3ccccc3)CC2c2cn(-c3ccccc3)nc2-c2ccc(F)cc2)cc1 (configuration not stated) | 11.7 mm | 22% | 16 µg/mL (≈ 29.8 µM) | 14% | 16 µg/mL (≈ 29.8 µM) | 23% | 32 µg/mL (≈ 59.5 µM) | 17.3 mm | 17.3 mm | 32 µg/mL (≈ 59.5 µM) | 23.3 mm | 18%
